Results: ChEMBL document CHEMBL4680083, “Identification of Tricyclic Agonists of Sphingosine-1-phosphate Receptor 1 (S1P) Employing Ligand-Based Drug Design” (J Med Chem, 2016)
Blank lines part the entries; values can stand above or below the compound they belong to. Calls of active or inactive are those of the source. The rule behind the calls is not given here.

Key:
[1] = molecular target: Sphingosine 1-phosphate receptor 1 (Homo sapiens, UniProt P21453); experiment: Agonist activity at human S1P1 expressed in CHO cell membranes assessed as stimulation of [35S]-GTPgamma-S binding measured after 45 mins by liquid scintillation counting method; design: species or system Cell membrane
Sphingosine 1-phosphate receptor 1, sequence (P21453 whole entry): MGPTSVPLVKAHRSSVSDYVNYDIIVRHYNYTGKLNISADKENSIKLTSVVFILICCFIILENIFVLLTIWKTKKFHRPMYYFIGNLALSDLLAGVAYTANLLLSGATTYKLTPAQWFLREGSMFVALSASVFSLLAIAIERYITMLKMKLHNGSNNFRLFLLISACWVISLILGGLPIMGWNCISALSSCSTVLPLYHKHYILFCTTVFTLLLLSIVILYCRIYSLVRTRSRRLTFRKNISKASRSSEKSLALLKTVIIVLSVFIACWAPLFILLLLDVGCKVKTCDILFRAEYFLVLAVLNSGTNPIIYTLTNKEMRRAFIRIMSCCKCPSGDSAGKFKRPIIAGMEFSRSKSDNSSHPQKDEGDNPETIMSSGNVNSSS
In short: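 S1P1/CHO cell membranes at 3 μg protein/well with 3-fold compound dilutions. [35S]GTPγS 0.2 nM final, 45 min at room temperature. Filter-plate capture, water washes, scintillation counting. EC50 taken at 50% of each compound's own Ymax.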

[2] = Ratio of plasma concentration in Lewis rat at 1 mg/kg, po measured at 4 hrs to plasma concentration in Lewis rat at 1 mg/kg, po measured at 24 hrs; type: ADME, organism-based; settings: in vivo
Rattus norvegicus [3] = experiment: Reduction in circulating lymphocytes count in Lewis rat blood at 1 mg/kg, po measured at 4 hrs by hematology analyzer based analysis; type: functional; design: scale not given: the % may be the effect or the level left
In short: (§1)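 Lewis rats were given an oral dose as a solution or suspension in PEG300, with controls receiving vehicle only. Blood was taken by retro-orbital bleeding under isoflurane at 4 and 24 h. Lymphocytes were counted on a hematology analyzer. Reduction is relative to the vehicle group, averaged over the animals in each group (n = 3−4).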

[4] = Plasma concentration in Lewis rat at 1 mg/kg, po measured at 4 hr; type: ADME, organism-based; settings: Lewis, plasma
In short: (§2)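 Lewis rats received a single oral 1.0 mg/kg dose as solution or suspension in PEG300. Blood was drawn retro-orbitally under isoflurane at 4 h and 24 h, within the blood lymphocyte reduction study. n = 3−4 per group, group mean reported.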

[5] = Selectivity index, ratio of EC50 for agonist activity at human S1P3 expressed in CHO cell membranes to EC50 for agonist activity at human S1P1 expressed in CHO cell membranes; type: cell-based
Rattus norvegicus [6] = experiment: Reduction in circulating lymphocytes count in Lewis rat blood at 1 mg/kg, po measured at 24 hrs by hematology analyzer based analysis; type: functional; design: scale not given: the % may be the effect or the level left; in short: as §1
[7] = Plasma concentration in Lewis rat at 1 mg/kg, po measured at 24 hrs; type: ADME, organism-based; settings: Lewis, plasma; in short: as §2
[8] = molecular target: Sphingosine 1-phosphate receptor 3 (Homo sapiens, UniProt Q99500); experiment: Agonist activity at human S1P3 expressed in CHO cell membranes assessed as stimulation of [35S]-GTPgamma-S binding measured after 45 mins by liquid scintillation counting method; design: species or system Cell membrane
Sphingosine 1-phosphate receptor 3, sequence (Q99500 whole entry): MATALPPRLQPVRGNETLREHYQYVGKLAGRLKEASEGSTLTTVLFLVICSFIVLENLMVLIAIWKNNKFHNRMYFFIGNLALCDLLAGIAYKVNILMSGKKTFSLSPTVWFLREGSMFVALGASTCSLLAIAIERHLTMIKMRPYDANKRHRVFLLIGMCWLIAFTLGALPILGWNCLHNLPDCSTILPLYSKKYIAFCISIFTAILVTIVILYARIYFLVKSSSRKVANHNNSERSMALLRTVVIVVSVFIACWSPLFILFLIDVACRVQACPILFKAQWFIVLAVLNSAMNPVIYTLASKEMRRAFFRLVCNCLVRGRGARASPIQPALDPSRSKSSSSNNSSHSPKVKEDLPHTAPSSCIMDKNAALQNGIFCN

Rattus norvegicus [9] = experiment: Antiarthritic activity in Lewis rat model of Complete Freund's adjuvant-induced arthritis assessed as reduction in paw swelling at 0.1 mg/kg, po qd administered for 21 days after CFA injection and measured weekly three times upto day 21 by water displacement plethysmometry; type: functional; settings: time 21.0 day
In short: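 Male Lewis rats, 200−225 g, n = 8 per group. Immunized at the tail base with 100 μL of 10 mg/mL ground Mycobacterium butyricum in incomplete Freund's adjuvant. Oral dosing once daily in PEG300 vehicle from the day of immunization for 21 days, at 0.03, 0.1 or 1.0 mg/kg. Dexamethasone 0.1 mg/kg PO QD as positive control. Paw volume by water displacement plethysmometry, day 7 to day 21.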

EC50 [1]: 0.48 nM
Ratio [2]: 4
concentration at 4 h [4]: 160 nM
concentration at 24 h [7]: 43 nM
EC50 [8]: 1900 nM
SMILES: O=C(O)C1CN(Cc2ccc3c(c2)CCc2c-3noc2-c2noc(-c3ccccc3)c2C(F)(F)F)C1
Activity (Rattus norvegicus [3]): 83%
Ratio EC50 [5]: 4000
Activity (Rattus norvegicus [6]): 87%

EC50 [1]: 0.33 nM
Ratio [2]: 6
concentration at 4 h [4]: 150 nM
concentration at 24 h [7]: 26 nM
EC50 [8]: 1400 nM
SMILES: O=C(O)C1CN(Cc2ccc3c(c2)CCc2c-3noc2-c2nsc(-c3ccccc3)c2C(F)(F)F)C1
Activity (Rattus norvegicus [3]): 82%
Ratio EC50 [5]: 4200
Activity (Rattus norvegicus [6]): 85%

EC50 [1]: 2.4 nM
Ratio [2]: 3
concentration at 4 h [4]: 230 nM
concentration at 24 h [7]: 84 nM
EC50 [8]: 12000 nM
SMILES: O=C(O)C1CN(Cc2ccc3c(c2)CCc2nc(-c4onc(-c5ccccc5)c4C(F)(F)F)sc2-3)C1
Activity (Rattus norvegicus [3]): 80%
Ratio EC50 [5]: 5000
Activity (Rattus norvegicus [6]): 85%

EC50 [1]: 5.5 nM
Ratio [2]: 10
concentration at 4 h [4]: 110 nM
concentration at 24 h [7]: 11 nM
EC50 [8]: 920 nM
SMILES: O=C(O)C1CN(Cc2ccc3c(c2)CCc2nc(-c4onc(-c5ccccc5)c4C(F)(F)F)oc2-3)C1
Activity (Rattus norvegicus [3]): 62%
Ratio EC50 [5]: 170
Activity (Rattus norvegicus [6]): 2%

EC50 [1]: 1.3 nM
Ratio [2]: 4
concentration at 4 h [4]: 34 nM
concentration at 24 h [7]: 8 nM
EC50 [8]: 4400 nM
SMILES: O=C(O)C1CN(Cc2ccc3c(c2)CCc2c(-c4onc(-c5ccccc5)c4C(F)(F)F)noc2-3)C1
Activity (Rattus norvegicus [3]): 66%
Ratio EC50 [5]: 3400
Activity (Rattus norvegicus [6]): 79%

The next lines start with the compound.

SMILES: O=C(O)C1CN(Cc2ccc3c(n2)CCc2c(-c4noc(-c5ccccc5)c4C(F)(F)F)noc2-3)C1
EC50 [1]: 17 nM
Ratio [2]: 10
Activity (Rattus norvegicus [3]): 76%
concentration at 4 h [4]: 460 nM
Ratio EC50 [5]: > 3700
Activity (Rattus norvegicus [6]): 32%
concentration at 24 h [7]: 47 nM
EC50 [8]: > 63000 nM

SMILES: CC(C)Cc1ccc(-c2onc3c2CCc2cc(CN4CC(C(=O)O)C4)ccc2-3)cc1C(F)(F)F
EC50 [1]: 1.3 nM
Ratio [2]: 2
Activity (Rattus norvegicus [3]): 74%
concentration at 4 h [4]: 110 nM
Ratio EC50 [5]: 2200
Activity (Rattus norvegicus [6]): 76%
concentration at 24 h [7]: 50 nM
EC50 [8]: 2800 nM

SMILES: C[C@@H]1C[C@H]2[C@@H]3CCC4=CC(=O)C=C[C@]4(C)[C@@]3(F)[C@@H](O)C[C@]2(C)[C@@]1(O)C(=O)CO
Activity (Rattus norvegicus [9]): Active

SMILES: O=C(O)C1CN(Cc2cc3c(cc2F)-c2noc(-c4noc(-c5ccccc5)c4C(F)(F)F)c2CC3)C1
EC50 [1]: 1.6 nM
Ratio [2]: 7
Activity (Rattus norvegicus [3]): 74%
concentration at 4 h [4]: 320 nM
Ratio EC50 [5]: 9400
Activity (Rattus norvegicus [6]): 79%
concentration at 24 h [7]: 46 nM
EC50 [8]: 15000 nM

SMILES: CC1(c2onc(-c3onc4c3CCc3cc(CN5CC(C(=O)O)C5)ccc3-4)c2C(F)(F)F)CC1
EC50 [1]: 1.3 nM
Ratio [2]: 48
Activity (Rattus norvegicus [3]): 85%
concentration at 4 h [4]: 190 nM
Ratio EC50 [5]: 1000
Activity (Rattus norvegicus [6]): 34%
concentration at 24 h [7]: 4 nM
EC50 [8]: 1300 nM

SMILES: O=C(O)C1CN(Cc2ccc3c(c2)OCc2c-3noc2-c2noc(-c3ccccc3)c2C(F)(F)F)C1
EC50 [1]: 0.27 nM
Ratio [2]: 5
Activity (Rattus norvegicus [3]): 87%
concentration at 4 h [4]: 230 nM
Ratio EC50 [5]: 4400
Activity (Rattus norvegicus [6]): 93%
concentration at 24 h [7]: 46 nM
EC50 [8]: 1200 nM

SMILES: O=C(O)C1CN(Cc2ccc3c(c2)OCc2c-3noc2-c2onc(-c3ccccc3)c2C(F)(F)F)C1
EC50 [1]: 0.25 nM
Ratio [2]: 6
Activity (Rattus norvegicus [3]): 82%
concentration at 4 h [4]: 330 nM
Ratio EC50 [5]: > 120000
Activity (Rattus norvegicus [6]): 89%
concentration at 24 h [7]: 56 nM
EC50 [8]: > 31000 nM
